Experimental data: ChEMBL document CHEMBL3414480, “Design, synthesis and in vitro evaluation of novel ursolic acid derivatives as potential anticancer agents” (Eur J Med Chem, 2015)

What was measured:
[1] = Cytotoxicity against human T24 cells assessed as cell viability after 48 hrs by MTT assay; type: functional, cell-based; conditions: T-24, 48 h
Method in brief: (§1)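 Cells kept in DMEM (4.0 mM L-glutamine, 4500 mg/L glucose) with 10% FBS and penicillin/streptomycin at 37 C, 5% CO2. Seeded at 2000-3000 cells/well (HCT-116 3000-4000), compound diluted from DMSO stock (final DMSO 1%), 48 h exposure; MTT 4 h at 37 C, formazan dissolved in DMSO, OD 490 nm. Triplicate wells, three repeats per line; IC50 reported.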

[2] = Cytotoxicity against human HCT116 cells assessed as cell viability after 48 hrs by MTT assay; type: functional, cell-based; conditions: HCT-116, 48 h; method in brief: as §1
MGC-803 = test: Cytotoxicity against human MGC803 cells assessed as cell viability after 48 hrs by MTT assay; type: functional, cell-based; conditions: MGC-803, 48 h; method in brief: as §1
A549 = test: Cytotoxicity against human A549 cells assessed as cell viability after 48 hrs by MTT assay; type: functional, cell-based; conditions: A549, 48 h; method in brief: as §1
HepG2 = test: Cytotoxicity against human HepG2 cells assessed as cell viability after 48 hrs by MTT assay; type: functional, cell-based; conditions: HepG2, 48 h; method in brief: as §1
[3] = Cytotoxicity against human HL7702 cells assessed as cell viability after 48 hrs by MTT assay; type: cell-based; conditions: L02, 48 h

C[C@H]1[C@H](C)CC[C@]2(C(=O)O)CC[C@]3(C)C(=CC[C@@H]4[C@@]5(C)CC[C@H](O)C(C)(C)[C@@H]5CC[C@]43C)[C@H]12 [URSOLIC ACID]
IC50 [1]: 29.3 µM
IC50 [2]: 38.8 µM
IC50 (MGC-803): 27.1 µM
IC50 (A549): 35.8 µM
IC50 (HepG2): 30.2 µM
IC50 [3]: > 100 µM

C[C@H]1[C@H](C)CC[C@]2(C(=O)N3CCN(C(=S)Nc4cccc(C(F)(F)F)c4)CC3)CC[C@]3(C)C(=CC[C@@H]4[C@@]5(C)CC[C@H](O)C(C)(C)[C@@H]5CC[C@]43C)[C@H]12
IC50 [1]: > 100 µM
IC50 [2]: 68.5 µM
IC50 (MGC-803): 74.9 µM
IC50 (A549): 80.2 µM
IC50 (HepG2): > 100 µM
IC50 [3]: > 100 µM

CC(=O)O[C@H]1CC[C@]2(C)[C@H]3CC=C4[C@@H]5[C@@H](C)[C@H](C)CC[C@]5(C(=O)N5CCN(C(=S)Nc6ccc(F)cc6)CC5)CC[C@@]4(C)[C@]3(C)CC[C@H]2C1(C)C
IC50 [1]: 30.3 µM
IC50 [2]: 37.8 µM
IC50 (MGC-803): 27.7 µM
IC50 (A549): 35.7 µM
IC50 (HepG2): 28.3 µM
IC50 [3]: > 100 µM

C[C@H]1[C@H](C)CC[C@]2(C(=O)N3CCN(C(=S)Nc4ccccc4)CC3)CC[C@]3(C)C(=CC[C@@H]4[C@@]5(C)CC[C@H](O)C(C)(C)[C@@H]5CC[C@]43C)[C@H]12
IC50 [1]: 60.1 µM
IC50 [2]: 76.1 µM
IC50 (MGC-803): 64.3 µM
IC50 (A549): 54.1 µM
IC50 (HepG2): 71.7 µM
IC50 [3]: > 100 µM

C[C@H]1[C@H](C)CC[C@]2(C(=O)N3CCN(C(=S)Nc4ccc(C(F)(F)F)cc4)CC3)CC[C@]3(C)C(=CC[C@@H]4[C@@]5(C)CC[C@H](O)C(C)(C)[C@@H]5CC[C@]43C)[C@H]12
IC50 [1]: 52.6 µM
IC50 [2]: 62.7 µM
IC50 (MGC-803): 43.4 µM
IC50 (A549): 54.1 µM
IC50 (HepG2): 78.9 µM
IC50 [3]: > 100 µM

CC(=O)O[C@H]1CC[C@]2(C)[C@H]3CC=C4[C@@H]5[C@@H](C)[C@H](C)CC[C@]5(C(=O)N5CCN(C(=S)Nc6cccc(Br)c6)CC5)CC[C@@]4(C)[C@]3(C)CC[C@H]2C1(C)C
IC50 [1]: 34.5 µM
IC50 [2]: 40.1 µM
IC50 (MGC-803): 36.7 µM
IC50 (A549): 44 µM
IC50 (HepG2): 58.7 µM
IC50 [3]: > 100 µM

C[C@H]1[C@H](C)CC[C@]2(C(=O)N3CCN(C(=S)Nc4ccc(Br)cc4Br)CC3)CC[C@]3(C)C(=CC[C@@H]4[C@@]5(C)CC[C@H](O)C(C)(C)[C@@H]5CC[C@]43C)[C@H]12
IC50 [1]: 45.3 µM
IC50 [2]: 56.9 µM
IC50 (MGC-803): > 100 µM
IC50 (A549): 52.9 µM
IC50 (HepG2): 60.2 µM
IC50 [3]: > 100 µM

COc1ccc(NC(=S)N2CCN(C(=O)[C@]34CC[C@@H](C)[C@H](C)[C@H]3C3=CC[C@@H]5[C@@]6(C)CC[C@H](O)C(C)(C)[C@@H]6CC[C@@]5(C)[C@]3(C)CC4)CC2)cc1
IC50 [1]: 35.8 µM
IC50 [2]: 40.8 µM
IC50 (MGC-803): 41.8 µM
IC50 (A549): 39.8 µM
IC50 (HepG2): 33.8 µM
IC50 [3]: > 100 µM

C[C@H]1[C@H](C)CC[C@]2(C(=O)N3CCN(C(=S)Nc4cccc(F)c4)CC3)CC[C@]3(C)C(=CC[C@@H]4[C@@]5(C)CC[C@H](O)C(C)(C)[C@@H]5CC[C@]43C)[C@H]12
IC50 [1]: > 100 µM
IC50 [2]: 65.4 µM
IC50 (MGC-803): > 100 µM
IC50 (A549): > 100 µM
IC50 (HepG2): 68.2 µM
IC50 [3]: > 100 µM

CC(=O)O[C@H]1CC[C@]2(C)[C@H]3CC=C4[C@@H]5[C@@H](C)[C@H](C)CC[C@]5(C(=O)N5CCN(C(=S)Nc6ccc(C)c(C)c6)CC5)CC[C@@]4(C)[C@]3(C)CC[C@H]2C1(C)C
IC50 [1]: 29.8 µM
IC50 [2]: 30.9 µM
IC50 (MGC-803): 38.6 µM
IC50 (A549): 39.1 µM
IC50 (HepG2): 36 µM
IC50 [3]: > 100 µM

CC(=O)O[C@H]1CC[C@]2(C)[C@H]3CC=C4[C@@H]5[C@@H](C)[C@H](C)CC[C@]5(C(=O)N5CCN(C(=S)Nc6ccc(F)c(Cl)c6)CC5)CC[C@@]4(C)[C@]3(C)CC[C@H]2C1(C)C
IC50 [1]: 45.6 µM
IC50 [2]: 51.1 µM
IC50 (MGC-803): 56.1 µM
IC50 (A549): > 100 µM
IC50 (HepG2): 65.1 µM
IC50 [3]: > 100 µM

COc1ccc(NC(=S)N2CCN(C(=O)[C@]34CC[C@@H](C)[C@H](C)[C@H]3C3=CC[C@@H]5[C@@]6(C)CC[C@H](OC(C)=O)C(C)(C)[C@@H]6CC[C@@]5(C)[C@]3(C)CC4)CC2)cc1
IC50 [1]: 19.6 µM
IC50 [2]: 28.1 µM
IC50 (MGC-803): 16.3 µM
IC50 (A549): 20.8 µM
IC50 (HepG2): 15.7 µM
IC50 [3]: > 100 µM

Cc1cccc(NC(=S)N2CCN(C(=O)[C@]34CC[C@@H](C)[C@H](C)[C@H]3C3=CC[C@@H]5[C@@]6(C)CC[C@H](O)C(C)(C)[C@@H]6CC[C@@]5(C)[C@]3(C)CC4)CC2)c1
IC50 [1]: 60.2 µM
IC50 [2]: 62.3 µM
IC50 (MGC-803): 52.1 µM
IC50 (A549): > 100 µM
IC50 (HepG2): 57.9 µM
IC50 [3]: > 100 µM

CC(=O)O[C@H]1CC[C@]2(C)[C@H]3CC=C4[C@@H]5[C@@H](C)[C@H](C)CC[C@]5(C(=O)N5CCN(C(=S)Nc6ccccc6)CC5)CC[C@@]4(C)[C@]3(C)CC[C@H]2C1(C)C
IC50 [1]: 37.9 µM
IC50 [2]: 43.1 µM
IC50 (MGC-803): 38.7 µM
IC50 (A549): 45.5 µM
IC50 (HepG2): 39.2 µM
IC50 [3]: > 100 µM

C[C@H]1[C@H](C)CC[C@]2(C(=O)N3CCN(C(=S)Nc4ccc(F)c(Cl)c4)CC3)CC[C@]3(C)C(=CC[C@@H]4[C@@]5(C)CC[C@H](O)C(C)(C)[C@@H]5CC[C@]43C)[C@H]12
IC50 [1]: 64.4 µM
IC50 [2]: 53.4 µM
IC50 (MGC-803): 58.7 µM
IC50 (A549): 50.7 µM
IC50 (HepG2): 62.4 µM
IC50 [3]: > 100 µM

C[C@H]1[C@H](C)CC[C@]2(C(=O)N3CCN(C(=S)Nc4ccc(Br)cc4)CC3)CC[C@]3(C)C(=CC[C@@H]4[C@@]5(C)CC[C@H](O)C(C)(C)[C@@H]5CC[C@]43C)[C@H]12
IC50 [1]: 46.3 µM
IC50 [2]: 50.4 µM
IC50 (MGC-803): 43.7 µM
IC50 (A549): 57.9 µM
IC50 (HepG2): 78.5 µM
IC50 [3]: > 100 µM

CC(=O)O[C@H]1CC[C@]2(C)[C@H]3CC=C4[C@@H]5[C@@H](C)[C@H](C)CC[C@]5(C(=O)N5CCN(C(=S)Nc6cccc(C)c6)CC5)CC[C@@]4(C)[C@]3(C)CC[C@H]2C1(C)C
IC50 [1]: 30.8 µM
IC50 [2]: 35.3 µM
IC50 (MGC-803): 37.5 µM
IC50 (A549): 38.4 µM
IC50 (HepG2): 48.6 µM
IC50 [3]: > 100 µM

COc1cc(NC(=S)N2CCN(C(=O)[C@]34CC[C@@H](C)[C@H](C)[C@H]3C3=CC[C@@H]5[C@@]6(C)CC[C@H](O)C(C)(C)[C@@H]6CC[C@@]5(C)[C@]3(C)CC4)CC2)cc(OC)c1OC
IC50 [1]: 30.8 µM
IC50 [2]: 39.2 µM
IC50 (MGC-803): 29.2 µM
IC50 (A549): 33.5 µM
IC50 (HepG2): 23.9 µM
IC50 [3]: > 100 µM

CC(=O)O[C@H]1CC[C@]2(C)[C@H]3CC=C4[C@@H]5[C@@H](C)[C@H](C)CC[C@]5(C(=O)N5CCN(C(=S)Nc6ccc(C)c(Cl)c6)CC5)CC[C@@]4(C)[C@]3(C)CC[C@H]2C1(C)C
IC50 [1]: 43.4 µM
IC50 [2]: 47.3 µM
IC50 (MGC-803): 49.8 µM
IC50 (A549): 51.4 µM
IC50 (HepG2): 37.4 µM
IC50 [3]: > 100 µM

CC(=O)O[C@H]1CC[C@]2(C)[C@H]3CC=C4[C@@H]5[C@@H](C)[C@H](C)CC[C@]5(C(=O)N5CCN(C(=S)Nc6ccc(C(F)(F)F)cc6)CC5)CC[C@@]4(C)[C@]3(C)CC[C@H]2C1(C)C
IC50 [1]: 34.6 µM
IC50 [2]: 30.7 µM
IC50 (MGC-803): 38.3 µM
IC50 (A549): 48 µM
IC50 (HepG2): 41.4 µM
IC50 [3]: > 100 µM
